Measured values of several laboratories.
Protocols differ between the studies behind these lines.
Target: Ribosomal protein S6 kinase beta-1 (RPS6KB1, Homo sapiens, UniProt P23443)
Effect on: enzyme activity
Mode: inhibitor

CC(C)(O)[C@H]1CC[C@H](Nc2ccc3ncc(-c4cccc(C(F)(F)F)c4)n3n2)CC1 — remaining activity (1 µM): 96.8%
O=C(Nc1cnn(-c2csc(C(=O)NC3COC3)c2)c1)Nc1c(F)cccc1Cl — remaining activity (5 µM): 97.7%
Nc1nc(NC2CCCCC2)sc1C(=O)c1ccccc1 — remaining activity (10 µM): 78%
COc1cc(Nc2cnc(C#N)c(O[C@H](C)CN(C)C)n2)ncc1-c1cnn(C)c1 — remaining activity (radiometric; 1 µM): 55%
FC(F)c1nc2ccccc2n1-c1nc(N2CCOCC2)nc(N2CCOCC2)n1 — remaining activity (10 µM): 98%
CC(C)(C)c1nc(-c2cccc(NS(=O)(=O)c3c(F)cccc3F)c2F)c(-c2ccnc(N)n2)s1 — remaining activity (radiometric; 1 µM): 75%
Cc1sc(C(=O)NC2COC2)cc1-n1cc(NC(=O)Nc2c(F)cccc2Cl)cn1 — remaining activity (10 µM): 92.1%
Oc1cccc(-c2nc(N3CCOCC3)c3oc4ncccc4c3n2)c1 — remaining activity (10 µM): 90%
CCN(CC)CCNC(=O)c1c(C)[nH]c(/C=C2\C(=O)Nc3ccc(F)cc32)c1C — remaining activity (0.1 µM): 79%
CCN(CC)c1ccc(C2=NNC(=O)CC2C)cc1[N+](=O)[O-] (stereo not drawn) — remaining activity (10 µM): 109%
Nc1nc(Nc2ccccc2)sc1C(=O)c1c(F)cccc1F — remaining activity (10 µM): 57%
Cc1[nH]c(/C=C2\C(=O)Nc3ccc(F)cc32)c(C)c1C(=O)N[C@H]1CCN(C(=O)N(C)C)C1 — remaining activity (0.1 µM): 84%
